Measurements taken from ChEMBL document CHEMBL1157441, “Fungicidal activity of truncated analogues of dihydrosphingosine” (2008).
In brackets after ≈: the same amount, converted by molar mass. Activity calls are given as the source filed them.

Assays:
[1] = tested on: Nakaseomyces glabratus; experiment: Fungicidal activity against Candida glabrata BG2; format: functional
How it was run: (§1)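 Overnight cultures diluted 1/400 in PBS, exposed to compound or DMSO without ascorbic acid for 0 h and 5 h at 37°C. Survivors counted as CFU on YPD agar after 2 days at 30°C. MFC taken as lowest concentration giving under 1% survival relative to DMSO control.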

[2] = tested on: Candida albicans; experiment: Fungicidal activity against Candida albicans CAI4; format: functional; how it was run: as §1
[3] = tested on: Candida albicans; experiment: Fungicidal activity against Candida albicans CAI4 in presence of 10 mM ascorbic acid; format: functional
How it was run: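 Overnight C. albicans culture diluted 1/400 in PBS, exposed to compound or DMSO with 10 mM ascorbic acid for 0 h and 5 h at 37°C. CFU counted on YPD agar after 2 days at 30°C. MFC defined as minimal concentration leaving under 1% survival versus DMSO control.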

[4] = tested on: Candida albicans; experiment: Induction of endogenous ROS accumulation in Candida albicans CAI4 after 3 hrs by 2',7'-dichlorofluorescein diacetate staining; format: functional, organism-based
How it was run: (§2)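 Log-phase cells suspended in PBS and pre-incubated with compounds for 3 h at 37°C. Cells then washed in PBS and incubated with 2',7'-dichlorofluorescein diacetate for 3 h at 37°C. Cellular fluorescence read by fluorescence spectrometer, ex 485 nm / em 525 nm. Tested over a range of concentrations up to 100 µg/ml.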

[5] = tested on: Candida albicans; experiment: Induction of endogenous ROS accumulation in Candida albicans CAI4 at 100 ug/ml after 3 hrs by 2',7'-dichlorofluorescein diacetate staining; format: functional, organism-based; how it was run: as §2

SMILES | MFC [1] | MFC [2] | MFC [3] | Activity [4] | Activity [5]
CCCCCCCCCCCCCCC[C@@H](O)[C@@H](N)CO [DIHYDROSPINGOSINE] | 1 µg/mL (≈ 3.32 µM) | 5 µg/mL (≈ 16.6 µM) | 5 µg/mL | Active | –
CCCCCC[C@@H](O)[C@@H](N)CO | > 100 µg/mL | > 100 µg/mL | – | – | inactive
CCCCCCCCCCCCCC[C@@H](O)[C@@H](O)[C@@H](N)CO [PHYTOSPHINGOSINE] | 1 µg/mL (≈ 3.15 µM) | 1 µg/mL (≈ 3.15 µM) | 1 µg/mL | Active | –
CCCCCCCCCCCCCC[C@@H](O)[C@@H](N)CO | 0.5 µg/mL (≈ 1.74 µM) | 0.5 µg/mL (≈ 1.74 µM) | 2 µg/mL | Active | –
CCCCCCCCC[C@@H](O)[C@@H](N)CO | 10 µg/mL (≈ 46 µM) | 10 µg/mL (≈ 46 µM) | > 25 µg/mL | Active | –
CCCCCCCCCCCC[C@@H](O)[C@@H](N)CO | 0.5 µg/mL (≈ 1.93 µM) | 0.5 µg/mL (≈ 1.93 µM) | 10 µg/mL | Active | –
CC[C@@H](O)[C@@H](N)CO | > 100 µg/mL | > 100 µg/mL | – | – | inactive
